The source made the active and inactive calls. No cut-off for these calls is given here.
Assays:
[1] = target: Muscarinic acetylcholine receptor M3 (Homo sapiens) (UniProt P20309); test: Positive allosteric modulator activity at human muscarinic M3 receptor expressed in CHO cells assessed as effect on acetylcholine-induced intracellular calcium mobilization by FLIPR assay; format: functional, cell-based
[2] = target: T1, Muscarinic acetylcholine receptor M2 (Homo sapiens) (UniProt P08172); test: Positive allosteric modulator activity at human muscarinic acetylcholine M2 receptor expressed in CHO cells assessed as effect on acetylcholine-induced intracellular calcium mobilization by FLIPR assay; format: functional, cell-based
T1 sequence (whole entry): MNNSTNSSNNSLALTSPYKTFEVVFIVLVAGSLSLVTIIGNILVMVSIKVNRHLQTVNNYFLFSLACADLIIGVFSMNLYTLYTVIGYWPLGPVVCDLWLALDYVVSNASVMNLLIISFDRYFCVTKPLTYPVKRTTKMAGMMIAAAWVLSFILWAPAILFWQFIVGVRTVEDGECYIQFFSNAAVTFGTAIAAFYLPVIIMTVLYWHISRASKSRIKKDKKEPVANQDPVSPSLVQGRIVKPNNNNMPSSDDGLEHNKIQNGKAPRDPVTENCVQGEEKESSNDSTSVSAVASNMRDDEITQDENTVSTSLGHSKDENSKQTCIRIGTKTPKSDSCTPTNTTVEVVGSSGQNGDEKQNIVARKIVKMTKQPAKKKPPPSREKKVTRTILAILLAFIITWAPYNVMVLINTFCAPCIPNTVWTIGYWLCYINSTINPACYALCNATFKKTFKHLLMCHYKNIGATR

[3] = target: T2, Muscarinic acetylcholine receptor M4 (Homo sapiens) (UniProt P08173); test: Positive allosteric modulator activity at human muscarinic M4 receptor expressed in CHO cells assessed as effect on acetylcholine-induced intracellular calcium mobilization by FLIPR assay; format: functional, cell-based
T2 sequence (whole entry): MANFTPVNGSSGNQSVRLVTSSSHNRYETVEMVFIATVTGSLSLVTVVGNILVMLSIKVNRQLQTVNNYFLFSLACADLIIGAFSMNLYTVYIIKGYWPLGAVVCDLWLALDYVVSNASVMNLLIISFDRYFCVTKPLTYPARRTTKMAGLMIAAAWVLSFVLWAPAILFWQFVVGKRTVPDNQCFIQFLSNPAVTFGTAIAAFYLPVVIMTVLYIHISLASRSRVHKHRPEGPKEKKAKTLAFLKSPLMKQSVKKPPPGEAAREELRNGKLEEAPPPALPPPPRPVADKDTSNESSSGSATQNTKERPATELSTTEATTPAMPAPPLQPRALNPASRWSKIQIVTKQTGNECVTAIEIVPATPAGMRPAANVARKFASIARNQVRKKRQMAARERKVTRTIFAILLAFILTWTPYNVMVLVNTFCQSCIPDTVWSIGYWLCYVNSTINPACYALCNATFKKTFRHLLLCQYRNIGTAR

[4] = Plasma protein binding in rat serum by equilibrium dialysis method
[5] = target: T3, Muscarinic acetylcholine receptor M1 (Homo sapiens) (UniProt P11229); test: Positive allosteric modulator activity at human muscarinic M1 receptor expressed in CHO cells assessed as effect on acetylcholine-induced intracellular calcium mobilization by FLIPR assay; format: functional, cell-based
T3 sequence (whole entry): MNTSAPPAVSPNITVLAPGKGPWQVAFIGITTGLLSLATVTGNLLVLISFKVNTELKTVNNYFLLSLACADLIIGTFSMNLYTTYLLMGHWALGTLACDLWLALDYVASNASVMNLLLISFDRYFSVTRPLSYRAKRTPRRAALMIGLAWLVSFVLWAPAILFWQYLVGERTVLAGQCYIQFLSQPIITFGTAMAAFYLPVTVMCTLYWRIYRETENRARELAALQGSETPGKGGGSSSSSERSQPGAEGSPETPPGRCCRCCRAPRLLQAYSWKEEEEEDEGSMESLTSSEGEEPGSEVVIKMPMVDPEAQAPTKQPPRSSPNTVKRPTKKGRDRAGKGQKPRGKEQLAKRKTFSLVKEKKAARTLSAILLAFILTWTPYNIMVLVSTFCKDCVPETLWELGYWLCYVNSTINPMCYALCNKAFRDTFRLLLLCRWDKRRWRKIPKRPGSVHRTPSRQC
Outline: (§1)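 CHO cells expressing human M1 were run with an EC20 concentration of acetylcholine. Calcium mobilization was read on a FLIPR384. Potency is reported as the inflection point. Percent max is the compound plus EC20 ACh response relative to the maximal acetylcholine effect.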

[6] = Plasma protein binding in human serum by equilibrium dialysis method
[7] = target: T3, Muscarinic acetylcholine receptor M1 (Homo sapiens); test: Positive allosteric modulator activity at human muscarinic M1 receptor expressed in CHO cells assessed as effect on acetylcholine-induced intracellular calcium mobilization by FLIPR assay relative to acetylcholine; format: functional, cell-based; outline: as §1

Sequence of Muscarinic acetylcholine receptor M3 (Homo sapiens) (P20309 whole entry, looked up): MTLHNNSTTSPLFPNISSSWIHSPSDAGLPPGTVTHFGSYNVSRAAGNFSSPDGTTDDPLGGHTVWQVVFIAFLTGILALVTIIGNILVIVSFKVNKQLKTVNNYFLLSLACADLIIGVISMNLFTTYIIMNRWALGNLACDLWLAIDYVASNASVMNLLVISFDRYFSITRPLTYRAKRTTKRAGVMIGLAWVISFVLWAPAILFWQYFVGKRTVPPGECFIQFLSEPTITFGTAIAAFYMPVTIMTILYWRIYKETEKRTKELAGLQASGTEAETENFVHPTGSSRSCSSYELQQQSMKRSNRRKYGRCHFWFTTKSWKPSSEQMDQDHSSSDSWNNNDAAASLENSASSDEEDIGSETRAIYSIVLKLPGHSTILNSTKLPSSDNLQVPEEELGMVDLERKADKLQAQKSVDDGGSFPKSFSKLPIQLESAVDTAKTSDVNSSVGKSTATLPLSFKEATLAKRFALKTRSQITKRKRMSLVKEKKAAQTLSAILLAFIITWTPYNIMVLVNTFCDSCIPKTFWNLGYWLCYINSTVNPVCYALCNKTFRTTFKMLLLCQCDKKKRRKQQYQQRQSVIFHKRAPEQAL

| Activity [1] | Activity [2] | Activity [3] | fraction unbound [4] | IP [5] [µM] | fraction unbound [6] | Emax [7] [%] | SMILES |
| --- | --- | --- | --- | --- | --- | --- | --- |
| inactive | inactive | inactive | 0.009 | 0.15 | 0.066 |  | Cn1cc(-c2ccc(Cn3cc(C(=O)O)c(=O)c4sccc43)cc2)cn1 |
| inactive | inactive | inactive |  | 0.21 |  | 92 | O=C(O)c1cn(Cc2ccc(-c3ccccc3)cc2)c2ccccc2c1=O |
| inactive | inactive | inactive |  | 17.9 |  |  | Cc1ccnn1-c1ccc(Cn2cc(C(=O)O)c(=O)c3cccnc32)cc1 |
| inactive | inactive | inactive | 0.003 | 0.58 | 0.008 | 56 | O=C(O)c1cn(Cc2ccc(-c3ccccc3)cc2)c2ncccc2c1=O |
| inactive | inactive | inactive |  | 3.5 |  | 69 | O=C(O)c1cn(Cc2ccc(-c3ccccc3)cc2)c2nsnc2c1=O |
| inactive | inactive | inactive | 0.004 | 0.37 | 0.007 | 78 | O=C(O)c1cn(Cc2ccc(-c3ccccc3)cc2)c2sccc2c1=O |
| inactive | inactive | inactive |  | 87.2 |  | 48 | O=C(O)c1cn(Cc2ccc(-c3ccccc3)cc2)c2ncncc2c1=O |
| inactive | inactive | inactive |  | 0.43 |  | 62 | O=C(O)c1cn(Cc2ccc(-c3ccccc3)cc2)c2cnccc2c1=O |
| inactive | inactive | inactive | 0.048 | 0.81 | 0.061 |  | O=C(O)c1cn(Cc2ccc(-n3cccn3)cc2)c2ncccc2c1=O |
| inactive | inactive | inactive |  | 2 |  |  | COc1ccc(-c2ccc(Cn3cc(C(=O)O)c(=O)c4sccc43)nc2)cn1 |
| inactive | inactive | inactive |  | 1.66 |  |  | O=C(O)c1cn(Cc2ccc(-c3ccsc3)cn2)c2ccsc2c1=O |
| inactive | inactive | inactive |  | 1.38 |  | 92 | O=C(O)c1cn(Cc2ccc(-c3ccccc3)cc2)c2cccnc2c1=O |
| inactive | inactive | inactive |  | 13 |  |  | Cc1ccnn1-c1ccc(Cn2cc(C(=O)O)c(=O)c3ccncc32)cc1 |
| inactive | inactive | inactive |  | 0.81 |  |  | O=C(O)c1cn(Cc2ccc(-c3ccnc(Cl)c3)cn2)c2ccsc2c1=O |
| inactive | inactive | inactive |  | 1.03 |  |  | Cc1cn(-c2ccc(Cn3cc(C(=O)O)c(=O)c4ccncc43)cc2)cn1 |
| inactive | inactive | inactive | 0.099 | 0.038 | 0.117 |  | Nc1cccc(-c2ccc(Cn3cc(C(=O)O)c(=O)c4sccc43)nc2)c1 |
| inactive | inactive | inactive |  | 0.6 |  |  | O=C(O)c1cn(Cc2ccc(-c3ccncc3)cc2)c2ccsc2c1=O |
| inactive | inactive | inactive |  | 0.56 | 0.012 |  | Cc1ccn(-c2ccc(Cn3cc(C(=O)O)c(=O)c4cccnc43)cc2)n1 |
| inactive | inactive | inactive | 0.008 | 0.15 | 0.013 | 90 | O=C(O)c1cn(Cc2ccc(-c3ccccc3)cc2)c2ccsc2c1=O |
| inactive | inactive | inactive | 0.259 | 0.24 | 0.199 |  | O=C(O)c1cn(Cc2ccc(-n3ccnc3)cc2)c2ccsc2c1=O |
| inactive | inactive | inactive |  | > 100 |  | 4 | O=C(O)c1cn(Cc2ccc(-c3ccccc3)cc2)c2ccncc2c1=O |
| inactive | inactive | inactive |  | 0.51 |  |  | Cc1ccn(-c2ccc(Cn3cc(C(=O)O)c(=O)c4sccc43)cc2)n1 |
| inactive | inactive | inactive |  | 0.5 |  |  | CN(C)c1ccc(-c2ccc(Cn3cc(C(=O)O)c(=O)c4sccc43)nc2)cn1 |
| inactive | inactive | inactive |  | 3.35 |  | 76 | O=C(O)c1cn(Cc2ccc(-c3ccccc3)cc2)c2csnc2c1=O |
| inactive | inactive | inactive | 0.023 | 0.78 | 0.023 | 96 | O=C(O)c1cn(Cc2ccc(-c3ccccc3)cc2)c2nccnc2c1=O |
| inactive | inactive | inactive |  | 1.05 |  |  | O=C(O)c1cn(Cc2ccc(-c3cccnc3)cn2)c2ccsc2c1=O |
| inactive | inactive | inactive |  | 1.14 |  |  | O=C(O)c1cn(Cc2ccc(-n3cccn3)cc2)c2cnccc2c1=O |
| inactive | inactive | inactive |  | 0.57 |  |  | O=C(O)c1cn(Cc2ccc(-c3cccnc3)cc2)c2ccsc2c1=O |
| inactive | inactive | inactive | 0.052 | 0.34 | 0.233 |  | Cc1cn(-c2ccc(Cn3cc(C(=O)O)c(=O)c4cccnc43)cc2)cn1 |
| inactive | inactive | inactive |  | 5.95 |  | 34 | O=C(O)c1cn(Cc2ccc(-c3ccccc3)cc2)c2nnccc2c1=O |

Source: ChEMBL document CHEMBL1156154, “Heterocyclic fused pyridone carboxylic acid M(1) positive allosteric modulators” (Bioorg Med Chem Lett, 2010)
